Assay results taken from PMC5598103 (Toxicology Reports, 2014).

Key:
[1] = biological target: T1, tissue non-specific alkaline phosphatase (TNAP) (Homo sapiens, UniProt P05186); test: Alkaline phosphatase inhibition, spectrophotometric p-NPP assay; type: biochemical; conditions: for Ki: read-out: Ki ± SEM TNAP, pH 9.5, p-NPP substrate, SEM of 3 experiments
T1 sequence (P05186 18-524): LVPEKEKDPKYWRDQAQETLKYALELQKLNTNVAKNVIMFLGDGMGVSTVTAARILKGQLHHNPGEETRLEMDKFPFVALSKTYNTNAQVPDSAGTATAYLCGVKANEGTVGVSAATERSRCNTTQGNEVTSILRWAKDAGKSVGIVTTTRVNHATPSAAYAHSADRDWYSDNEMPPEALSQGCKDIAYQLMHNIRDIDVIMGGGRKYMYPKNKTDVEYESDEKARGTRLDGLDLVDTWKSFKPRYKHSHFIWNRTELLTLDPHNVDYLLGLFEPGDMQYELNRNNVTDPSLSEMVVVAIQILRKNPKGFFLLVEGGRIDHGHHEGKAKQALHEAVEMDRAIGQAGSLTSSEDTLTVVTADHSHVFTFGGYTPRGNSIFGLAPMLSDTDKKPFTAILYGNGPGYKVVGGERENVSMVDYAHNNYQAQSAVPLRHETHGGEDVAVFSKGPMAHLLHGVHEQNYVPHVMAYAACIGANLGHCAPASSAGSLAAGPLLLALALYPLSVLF
Summary of the method: (§1)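 Commercial enzyme (calf-intestinal CIAP; TNAP) diluted in pH 9.5 buffer of 50 mM Tris–HCl, 5 mM MgCl2, 0.1 mM ZnCl2 and 50% glycerol. Test compound was preincubated with enzyme in glycerol-free buffer at 37 °C for 10 min. 0.5 mM p-NPP solution was added, incubated 30 min, and p-nitrophenolate read at 405 nm. Screen at 0.1 mM used levamisole (TNAP) or L-phenylalanine (CIAP) as standards. Ki came from 3-fold serial dilutions, run in triplicate.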

HeLa cells = test: Cytotoxicity by sulforhodamine B; type: cell-based, human; conditions: for Percent inhibition ± SEM at 0.1 μM on Hela cells / Percent inhibition ± SEM at 1 μM on Hela cells / Percent inhibition ± SEM at 10 μM on Hela cells: up to 48 h
Summary of the method: (§2)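 HeLa or vero cells were grown in RPMI-1640 with 2 mM L-glutamine, penicillin/streptomycin and 10% FBS at 37 °C, 5% CO2. Cells were seeded at 10^4 per well for 24 h, then exposed to 10, 1 or 0.1 μM test compound for up to 48 h, with vincristine and medium controls. Cells were fixed with cold TCA for 1 h and stained 30 min with 0.4% SRB in 1% acetic acid. Dye was solubilised in 10 mM Tris base and read at 490 nm minus 630 nm. Three experiments were run, each in triplicate.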

vero cells = test: Cytotoxicity by sulforhodamine B; type: cell-based; conditions: for Percent inhibition ± SEM at 10 μM on vero cells: up to 48 h
Summary of the method: as §2

[2] = biological target: calf intestine alkaline phosphatase (CIAP); test: Alkaline phosphatase inhibition, spectrophotometric p-NPP assay; type: biochemical; conditions: read-out: Ki ± SEM CIAP; pH 9.5, p-NPP substrate, SEM of 3 experiments
Summary of the method: as §1

Compound	inhibition at 100 µM ([1]; read-out: Percent inhibition of TNAP) [%]	Ki [2] [µM]	Ki [1] [µM]	inhibition at 10 µM (HeLa cells; Homo sapiens, HeLa, 48 h, read-out: Percent inhibition ± SEM at 10 μM on Hela cells) [%]	inhibition at 10 µM (vero cells; Chlorocebus sabaeus, Vero, 48 h, read-out: Percent inhibition ± SEM at 10 μM on vero cells) [%]	Percent inhibition ± SEM at 0.1 μM on Hela cells (HeLa cells) [%]	Percent inhibition ± SEM at 1 μM on Hela cells (HeLa cells) [%]	Percent inhibition ± SEM at 10 μM on Hela cells (HeLa cells) [%]	Percent inhibition ± SEM at 10 μM on vero cells (vero cells) [%]
c1ccc([C@H]2CN3CCSC3=N2)cc1 [Levamisole, reference compound]	71								
CC[C@]1(O)C[C@H]2CN(CCc3c([nH]c4ccccc34)[C@@](C(=O)OC)(c3cc4c(cc3OC)N(C=O)[C@H]3[C@@](O)(C(=O)OC)[C@H](OC(C)=O)[C@]5(CC)C=CCN6CC[C@]43[C@@H]65)C2)C1 [VCN, vincristine, reference compound]				72 ± 7	10 ± 4				
Na6[V10O28]·18H2O		0.0791 ± 0.0023	0.169 ± 0.021			49 ± 11	57 ± 13	66 ± 15	16 ± 3

Further lines, with some results ahead:

inhibition at 100 µM ([1]; read-out: Percent inhibition of TNAP) [%]	Ki [2] [µM]	Ki [1] [µM]	Compound	inhibition at 10 µM (HeLa cells; Homo sapiens, HeLa, 48 h, read-out: Percent inhibition ± SEM at 10 μM on Hela cells) [%]	inhibition at 10 µM (vero cells; Chlorocebus sabaeus, Vero, 48 h, read-out: Percent inhibition ± SEM at 10 μM on vero cells) [%]	Percent inhibition ± SEM at 0.1 μM on Hela cells (HeLa cells) [%]	Percent inhibition ± SEM at 1 μM on Hela cells (HeLa cells) [%]	Percent inhibition ± SEM at 10 μM on Hela cells (HeLa cells) [%]	Percent inhibition ± SEM at 10 μM on vero cells (vero cells) [%]
	0.921 ± 0.006	1.11 ± 0.036	(NH4)14[NaP5W30O110]·31H2O			54 ± 6	62 ± 13	74 ± 10	15 ± 6
	0.52 ± 0.013	0.0454 ± 0.0113	Na6[TeW6O24]·22H2O			53 ± 12	62 ± 10	69 ± 10	16 ± 8
